Screens deposited in PubChem BioAssay by Johns Hopkins Ion Channel Center.
In the library only some 3.5% were active in any assay of this set; here they are far more common.
RGS4 inh = RGS4 inhibitors, primary screen, cell-based, HEK293 M3R inducible RGS4, calcium flux; Regulator of G-protein signaling 4 (Homo sapiens), P49798; Fluo-4 calcium flux; stronger effect = higher value; triggered by carbachol at its EC20; B-score at 10 µM; hit rate 0.45% among 310,000;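 active = B-score, a plate-corrected calcium signal, over three deviations above library mean, with baseline fluorescence within five deviations of library mean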;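 note: RGS4 expression induced by doxycycline in cells with stable M3 receptor; B-score is computed from the integrated fluorescence ratio over baseline after carbachol; higher B-score means a larger calcium signal and so more RGS4 inhibition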
Target sequence (P49798 whole entry, looked up): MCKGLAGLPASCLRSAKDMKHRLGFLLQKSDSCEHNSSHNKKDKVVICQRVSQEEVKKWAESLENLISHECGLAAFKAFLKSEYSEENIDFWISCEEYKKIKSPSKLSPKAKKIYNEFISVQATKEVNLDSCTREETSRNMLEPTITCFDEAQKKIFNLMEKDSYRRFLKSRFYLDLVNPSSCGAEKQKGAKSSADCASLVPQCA
MrgX1 ag = agonists of human MrgX1 receptor, primary screen, HEK293 cells, Fluo-4 calcium flux; Fluo-4 calcium fluorescence, agonist mode; stronger effect = higher value; B-score at 10 µM; Mas-related G-protein coupled receptor member X1 (Homo sapiens), Q96LB2; hit rate 0.44% among 310,000; AID 588627, 2011;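 active = calcium response B-score plate-corrected fluorescence ratio at least 3 library SD, with starting fluorescence B-score inside 5 SD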
Target sequence (Q96LB2 whole entry, looked up): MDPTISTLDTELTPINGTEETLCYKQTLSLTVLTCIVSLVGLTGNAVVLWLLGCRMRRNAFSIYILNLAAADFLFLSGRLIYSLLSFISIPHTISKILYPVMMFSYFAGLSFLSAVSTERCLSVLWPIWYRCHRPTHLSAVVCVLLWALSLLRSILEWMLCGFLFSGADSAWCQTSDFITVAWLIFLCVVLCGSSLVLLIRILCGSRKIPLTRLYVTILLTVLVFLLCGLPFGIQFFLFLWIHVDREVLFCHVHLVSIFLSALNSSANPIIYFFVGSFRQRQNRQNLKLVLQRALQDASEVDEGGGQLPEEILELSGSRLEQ
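System – MrgX1-expressing HEK293 cells · Incubation – cells plated overnight, dye loaded 0.5 h 37 °C, 0.5 h room temperature · Technique – kinetic Fluo-4 NW fluorescence of intracellular calcium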
MrgX1 PAM = positive allosteric modulators of MrgX1, primary screen, HEK293 cells, Fluo-4 calcium flux; FDSS; stronger effect = higher value; B-score at 10 µM; hit rate 0.63% among 310,000; Mas-related G-protein coupled receptor member X1 (Homo sapiens), Q96LB2; AID 588675, 2011;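 active = plate-corrected calcium response at least 3 library SD above typical, normal starting fluorescence, not activating the receptor alone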;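 note: compound read alongside a low EC10 to EC30 dose of BAM8-22 agonist; peak minus trough fluorescence over baseline measured at the second addition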
MrgX1 antag = antagonists of human MrgX1 receptor, primary screen, HEK293 cells, Fluo-4 calcium flux. Mas-related G-protein coupled receptor member X1 (Homo sapiens), Q96LB2. BAM8-22 antagonism; stronger effect = lower value. B-score at 10 µM. hit rate 1.3% among 310,000. AID 588676, 2011;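 active = calcium-response B-score plate-corrected more than 3 library SD below zero, starting fluorescence within 5 deviations, no agonist response on first addition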;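 note: peak minus trough fluorescence over baseline after final BAM8-22 challenge near maximal dose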
RGS4 pot = RGS4 potentiators or activators, primary screen, cell-based, HEK293 M3R inducible RGS4, calcium flux | carbachol calcium flux Fluo4; stronger effect = lower value | B-score at 10 µM | hit rate 0.92% among 310,000 | AID 463111, 2010;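 active = B-score of the integrated calcium signal more than 4 SD below the library mean, with starting fluorescence not abnormally high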;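 note: negative B-score means reduced calcium response which marks RGS4 activation or potentiation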
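System – HEK293 FlpIn-TREx cells, stable M3R, doxycycline-inducible RGS4 · Reagent – ECmax carbachol challenge · Times – compound preincubation 20 min at room temperature before agonist · Technique – Fluo4 fluorescence kinetic imaging of calcium · Measure – B score of integrated Fluo4 ratio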
Of the large screens only hits and unclear results are named; the others gave an inactive call.

COC(=O)c1c(F)c(F)c(NCCO)c(F)c1F	none
CCCNC(=O)N1CCCC(C(=O)c2cccc(Cl)c2)C1 (centres undefined)	none
COc1ccc(NS(=O)(=O)c2ccc(N3CCOCC3)c(NC(=O)c3ccco3)c2)cc1	none
CCOC(=O)c1sc(=S)n(Cc2ccccc2)c1N	MrgX1 ag 47
COc1ccc(C(=O)Nc2ccccc2Cc2ccccc2)c(OC)c1	none
CCOc1ccccc1Nc1nnc(SCc2nnc(-c3cc(OC)c(OC)c(OC)c3)o2)s1	MrgX1 antag -6.2
Nc1c(C(=O)N/N=C/c2ccc(F)cc2)oc2nc(-c3ccccc3)cc(-c3ccco3)c12	MrgX1 antag -5.4
CCOc1ccc2ncc(S(=O)(=O)c3ccccc3)c(N3CCN(c4ccccc4)CC3)c2c1	none
CC(C)N1CCc2c(sc(NC(=O)CN3C(=O)c4ccccc4C3=O)c2C(N)=O)C1	none
COc1ccccc1N1CCN(C2CCCN(S(=O)(=O)c3ccc(C)cc3)C2)CC1 (centres undefined)	none
O=S(=O)(Nc1c(S(=O)(=O)c2ccccc2)c2nc3ccccc3nc2n1C1CCCCC1)c1ccccc1	RGS4 pot -10
O=C(CN1CCCCC1)N1c2ccccc2Oc2ccccc21	RGS4 pot -7.5
COc1ccc(C(=O)/C=C/NCc2ccc(C)cc2)cc1	none
COc1ccccc1N(CC(O)COc1c(C)cc(C)cc1C)S(=O)(=O)c1ccccc1 (centres undefined)	MrgX1 PAM 7.95
O=C(COC(=O)Cc1cn2ccsc2n1)NCc1ccc2c(c1)OCO2	none
CCCCCCOC1(c2ccccc2)OC(=O)c2ccccc21 (centres undefined)	RGS4 pot -6.96
CC(C)C(=O)NC(C)C(c1cccs1)N1CCN(c2ccccc2)CC1 (centres undefined)	none
CN1CCN(c2ccccc2/C=C2/C(=O)Nc3ccccc32)CC1	RGS4 pot -8.5
COc1ccc(/C=N/NC(=O)C2COc3ccccc3O2)cc1OC (centres undefined)	none
COc1ccc(/C=C2/C(=N)N3N=C(CC(=O)N4CCCC4)SC3=NC2=O)cc1OC	none
O=C(O)c1cccc(CN2C(=O)S/C(=C/c3ccccc3[N+](=O)[O-])C2=O)c1	MrgX1 PAM 11
O=C(NC(=S)Nc1cccnc1Cl)c1ccc(Cl)cc1	MrgX1 PAM 9.5
CSc1nc(-c2ccccc2)nn1C(=O)c1ccccc1	none
COc1ccc2oc(=O)c(C(=O)C[n+]3cccc(C)c3)cc2c1	RGS4 pot -10
CCOC(=O)c1sc(N)nc1C(C)(C)C	none
COc1ccccc1NC1=C(Cl)C(=O)N(C2CCCCC2)C1=O	MrgX1 PAM 7.6
COCCn1c(C)cc(C(=O)CSc2nc3nc(C)cc(C)n3n2)c1C	none
COc1cc(/C=C(\C#N)c2nc(-c3cc4ccccc4oc3=O)cs2)ccc1O	MrgX1 antag -9.19
O=C(O)c1ccccc1N/N=C\c1ccnc2ccccc12	MrgX1 ag 41
c1ccc(Cc2ccc(OCCCNC3CCCC3)cc2)cc1	RGS4 pot -12.3
CCCCCCCCCCn1c2c(c(=N)c3c1CCC3)CCC2	MrgX1 antag -6.2, RGS4 pot -8.7
CC(=O)Nc1ccc(NC(=O)CSc2ncc(C(=O)Nc3ccc(Cl)cc3)c(=O)n2C)cc1	none
Cc1nc2ccccc2c2oc(C(=O)N3CCN(c4ccc([N+](=O)[O-])cc4)CC3)cc12	MrgX1 PAM 6.6
Cc1ccccc1-c1nc2sc3c(c2c(=O)n1N)CCCC3	MrgX1 PAM 18.2
COc1ccc2c(/C=N/Nc3ccc(C(=O)O)cc3)c[nH]c2c1	MrgX1 ag 32
COc1ccc(SCC(=O)c2cc(C)c(OC(=S)N(C)C)c(C)c2)cc1	RGS4 pot -7.01
Cc1cccc(NC(=S)NNC(=O)COc2ccc(Cl)cc2Cl)c1	MrgX1 PAM 10
COc1ccc(/C=N/NC(=O)NC23CC4CC(CC(C4)C2)C3)c(OC)c1	MrgX1 PAM 6.95
CCN(CC)c1ccc(S(=O)(=O)N2CCOCC2)cc1NC(=O)CSc1ccccc1	none
Cc1ccc(/C=C2\SC(=S)N(c3cccnc3)C2=O)o1	none
Cc1ccc(N=C2NC(=O)/C(=C/c3cn(C)c4ccccc34)S2)cc1C	MrgX1 antag -4.82 (no result: RGS4 inh, RGS4 pot)
Cc1ccc(S(=O)(=O)NCC(=O)N(CCc2ccccc2)CC(=O)NCc2ccco2)cc1	none (no result: MrgX1 ag, MrgX1 PAM, MrgX1 antag)
COc1ccc(OCC(=O)NNC(=S)NC(=O)C2CCCCC2)cc1	MrgX1 ag 50
O=C(Nc1cccc(F)c1)/C(=C\c1cccnc1)NC(=O)c1cccs1	MrgX1 antag -5.53
COCCNC(=S)N/N=C/c1ccc(OCc2ccc(C(=O)OC)cc2)c(OC)c1	MrgX1 antag -4.9
Nc1cc(-c2ccccc2)nn1Cc1ccccc1	none
COc1ccc(/C=C/C(=O)OCC(=O)Nc2ccc(Cl)c(S(=O)(=O)N(C)C)c2)cc1OC	RGS4 pot -9.44
CSc1cccc(NC(=O)C(C)NS(=O)(=O)c2ccc(F)cc2)c1 (centres undefined)	none
CC1CCN(C(=O)c2cc3nc(-c4ccccc4)cc(-c4ccccc4)n3n2)CC1	none
C/C(=C\C(=O)c1ccc(Cl)cc1)Nc1ccc(Br)cc1	none
O=C(/C=C/c1cccs1)NC(=S)NNC(=O)Cc1cccs1	MrgX1 ag 48
CCCC(=O)C1=C(O)C(C(=O)OC)C(C)(C)CC1=Nc1cccc2ccccc12 (centres undefined)	MrgX1 PAM 8.1
COc1ccc(-c2ccc(C3C(C#N)=C(N)Oc4n[nH]c(C)c43)o2)cc1 (centres undefined)	MrgX1 ag 55.4
Cc1cc(/C=C2\SC(=S)NC2=O)c(C)n1-c1ccc(O)cc1	MrgX1 ag 43.3
CCCN1C(=O)c2ccccc2NC1c1ccc(OC)c(CSc2ccccn2)c1 (centres undefined)	none
COCCNc1oc(/C=C/c2ccccc2OC)nc1S(=O)(=O)c1ccccc1	MrgX1 PAM 6.94
CS(=O)(=O)C1=NN2C(=N)/C(=C\c3ccc(OC(=O)c4ccco4)cc3)C(=O)N=C2S1	MrgX1 PAM 11.7
COc1cc(N(C)C)c([N+](=O)[O-])cc1C(=O)NC(C)CNc1ccc([N+](=O)[O-])cc1Cl (centres undefined)	MrgX1 antag -6.1
